Data as given in ChEMBL document CHEMBL4406851, “Design, synthesis and biological evaluation of cinnamic acid derivatives with synergetic neuroprotection and angiogenesis effect” (Eur J Med Chem, 2019).

How the values were obtained:
[1] = system: SH-SY5Y; assay: Neuroprotective activity against H2O2-induced cell damage in human SH-SY5Y cells assessed as increase in cell viability preincubated for 24 hrs followed by H2O2 addition and measured after 4 hrs by MTT assay; assay type: functional, cell-based
Summary of the method: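 Cells at 3.5×10^4 cells/mL in 96-well plates were grown 24 h (37 °C, 5% CO2). Test agent was added at five concentrations for 24 h, then H2O2 (4.8 mM stock) to model and drug wells. After PBS washes, MTT (5 mg/mL) was added for 4 h, formazan was dissolved in DMSO and OD was read at 550 nm. Proliferation rate = (drug − injury OD)/(control − injury OD). EC50 came from a formula using maximum concentration and summed, maximal and minimal rates.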

[2] = system: SH-SY5Y; assay: Inhibition of H2O2-induced apoptosis in human SH-SY5Y cells assessed as early apoptotic cells at 3.13 uM preincubated for 24 hrs followed by H2O2 addition measured after 4 hrs by Annexin V-FITC/propidium iodide staining based flow cytometry (reference value: 5.4 %); assay type: functional; set-up: scale not given: the % may be the effect or the level left
Summary of the method: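 Cells were seeded at 3.5×10^4 cells/mL in 6-well plates at 37 °C, 5% CO2. Compound was added at three concentrations for 24 h, then H2O2 (4.8 mM stock solution) to model and drug wells for 4 h. Cells were collected, washed in cold PBS and resuspended in annexin-binding buffer. Staining was annexin V-FITC 10 min, then PI 5 min, in the dark, followed by flow cytometry with quadrant gating.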

## COc1cc(CNC(=O)/C=C/c2cc(OC)c(OC)cc2OC)ccc1O
[1]
  EC50: 2410 nM
[2]
  Activity: 4.2%
